According to ChEMBL document CHEMBL4715736, “Identification of anticancer agents based on the thieno[2,3-b]pyridine and 1H-pyrazole molecular scaffolds” (2016):

Columns and labels:
Format in all cases: functional
UACC-62 = experiment: Growth inhibition of human UACC-62 cells assessed as cell growth at 0.1 uM incubated for 48 hrs by sulforhodamine B assay relative to control; conditions: read-out: Activity
MOLT-4 = experiment: Growth inhibition of human MOLT-4 cells assessed as cell growth at 100 uM incubated for 48 hrs by sulforhodamine B assay relative to control; conditions: read-out: Activity
MDA-MB-468 = experiment: Growth inhibition of human MDA-MB-468 cells incubated for 48 hrs by sulforhodamine B assay; conditions: for CC50: read-out: LC50 (the source's name)
Method in brief: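 NCI60 panel at the NCI Developmental Therapeutics Program. Only compounds active in the 10 µM screen went to dose-response testing. GI50, the concentration giving 50% of maximal inhibition of proliferation, and TGI, the concentration giving total growth inhibition, were derived from the dose-response curves.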

PC-3 [1] = experiment: Growth inhibition of human PC-3 cells incubated for 48 hrs by sulforhodamine B assay; conditions: for CC50: read-out: LC50 (the source's name)
Method in brief: (§1)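 NCI DTP 60-line human tumour panel. Dose-response curves were run only for ligands active in the initial 10 µM screen. GI50 (concentration giving 50% of maximal inhibition of proliferation) and TGI (concentration giving total growth inhibition) were derived from these curves.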

Malme-3M [2] = experiment: Growth inhibition of human Malme-3M cells assessed as cell growth at 0.1 uM incubated for 48 hrs by sulforhodamine B assay relative to control; conditions: read-out: Activity
TK-10 = experiment: Growth inhibition of human TK-10 cells assessed as cell growth at 100 uM incubated for 48 hrs by sulforhodamine B assay relative to control; conditions: read-out: Activity
COLO 205 = experiment: Growth inhibition of human COLO 205 cells assessed as cell growth at 100 uM incubated for 48 hrs by sulforhodamine B assay relative to control; conditions: read-out: Activity
Method in brief: (§2)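 NCI Developmental Therapeutics Program NCI60 panel. Compounds that were active in the 10 µM one-dose screen went on to dose–response testing. Growth at each concentration is expressed relative to untreated control (100%). GI50 (concentration giving 50% of maximal inhibition of proliferation) and TGI (concentration giving total growth inhibition) were derived from the curves.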

HT-29 = experiment: Growth inhibition of human HT-29 cells assessed as cell growth at 100 uM incubated for 48 hrs by sulforhodamine B assay relative to control; conditions: read-out: Activity
T47D [3] = experiment: Growth inhibition of human T47D cells assessed as cell growth at 0.1 uM incubated for 48 hrs by sulforhodamine B assay relative to control; conditions: read-out: Activity
OVCAR-5 [4] = experiment: Growth inhibition of human OVCAR-5 cells incubated for 48 hrs by sulforhodamine B assay; conditions: for CC50: read-out: LC50 (the source's name); method in brief: as §1
BT-549 = experiment: Growth inhibition of human BT-549 cells assessed as cell growth at 0.1 uM incubated for 48 hrs by sulforhodamine B assay relative to control; conditions: read-out: Activity
HOP-62 [5] = experiment: Growth inhibition of human HOP-62 cells assessed as cell growth at 0.1 uM incubated for 48 hrs by sulforhodamine B assay relative to control; conditions: read-out: Activity
CAKI-1 = experiment: Growth inhibition of human CAKI-1 cells assessed as cell growth at 1 uM incubated for 48 hrs by sulforhodamine B assay relative to control; conditions: read-out: Activity; method in brief: as §2
OVCAR-5 [6] = experiment: Growth inhibition of human OVCAR-5 cells assessed as cell growth at 0.01 uM incubated for 48 hrs by sulforhodamine B assay relative to control; conditions: read-out: Activity
HOP-62 [7] = experiment: Growth inhibition of human HOP-62 cells assessed as cell growth at 0.01 uM incubated for 48 hrs by sulforhodamine B assay relative to control; conditions: read-out: Activity
UO-31 = experiment: Growth inhibition of human UO-31 cells assessed as cell growth at 0.1 uM incubated for 48 hrs by sulforhodamine B assay relative to control; conditions: read-out: Activity
A549 = experiment: Growth inhibition of human A549/ATCC cells assessed as cell growth at 0.1 uM incubated for 48 hrs by sulforhodamine B assay relative to control; conditions: read-out: Activity; method in brief: as §2
Hs-578T = experiment: Growth inhibition of human Hs-578T cells assessed as cell growth at 1 uM incubated for 48 hrs by sulforhodamine B assay relative to control; conditions: read-out: Activity
SN12C = experiment: Growth inhibition of human SN12C cells assessed as cell growth at 1 uM incubated for 48 hrs by sulforhodamine B assay relative to control; conditions: read-out: Activity
NCI-H226 [8] = experiment: Growth inhibition of human NCI-H226 cells assessed as cell growth at 0.01 uM incubated for 48 hrs by sulforhodamine B assay relative to control; conditions: read-out: Activity
Malme-3M [9] = experiment: Growth inhibition of human Malme-3M cells assessed as cell growth at 100 uM incubated for 48 hrs by sulforhodamine B assay relative to control; conditions: read-out: Activity
MDA-MB-435 = experiment: Growth inhibition of human MDA-MB-435 cells assessed as cell growth at 0.01 uM incubated for 48 hrs by sulforhodamine B assay relative to control; conditions: read-out: Activity
OVCAR-3 = experiment: Growth inhibition of human OVCAR-3 cells assessed as cell growth at 1 uM incubated for 48 hrs by sulforhodamine B assay relative to control; conditions: read-out: Activity
M14 = experiment: Growth inhibition of human M14 cells assessed as cell growth at 100 uM incubated for 48 hrs by sulforhodamine B assay relative to control; conditions: read-out: Activity
PC-3 [10] = experiment: Growth inhibition of human PC-3 cells assessed as cell growth at 1 uM incubated for 48 hrs by sulforhodamine B assay relative to control; conditions: read-out: Activity
OVCAR-5 [11] = experiment: Growth inhibition of human OVCAR-5 cells assessed as cell growth at 0.1 uM incubated for 48 hrs by sulforhodamine B assay relative to control; conditions: read-out: Activity
T47D [12] = experiment: Growth inhibition of human T47D cells assessed as cell growth at 100 uM incubated for 48 hrs by sulforhodamine B assay relative to control; conditions: read-out: Activity
KM12 = experiment: Growth inhibition of human KM12 cells assessed as cell growth at 1 uM incubated for 48 hrs by sulforhodamine B assay relative to control; conditions: read-out: Activity
SK-MEL-5 = experiment: Growth inhibition of human SK-MEL-5 cells assessed as cell growth at 1 uM incubated for 48 hrs by sulforhodamine B assay relative to control; conditions: read-out: Activity
RPMI-8226 = experiment: Growth inhibition of human RPMI-8226 cells assessed as cell growth at 100 uM incubated for 48 hrs by sulforhodamine B assay relative to control; conditions: read-out: Activity
NCI/ADR-RES [13] = experiment: Growth inhibition of human NCI/ADR-RES cells assessed as cell growth at 100 uM incubated for 48 hrs by sulforhodamine B assay relative to control; conditions: read-out: Activity
NCI-H226 [14] = experiment: Growth inhibition of human NCI-H226 cells assessed as cell growth at 1 uM incubated for 48 hrs by sulforhodamine B assay relative to control; conditions: read-out: Activity
786-0 = experiment: Growth inhibition of human 786-0 cells assessed as cell growth at 1 uM incubated for 48 hrs by sulforhodamine B assay relative to control; conditions: read-out: Activity; method in brief: as §2
NCI/ADR-RES [15] = experiment: Growth inhibition of human NCI/ADR-RES cells assessed as cell growth at 0.1 uM incubated for 48 hrs by sulforhodamine B assay relative to control; conditions: read-out: Activity
SR = experiment: Growth inhibition of human SR cells assessed as cell growth at 1 uM incubated for 48 hrs by sulforhodamine B assay relative to control; conditions: read-out: Activity
SF-295 = experiment: Growth inhibition of human SF-295 cells assessed as cell growth at 100 uM incubated for 48 hrs by sulforhodamine B assay relative to control; conditions: read-out: Activity

Nc1c(C(=O)Nc2ccccc2)sc2nc3c(cc12)CN(Cc1ccccc1)CC3
growth at 0.1 µM (UACC-62): 92%
growth at 100 µM (MOLT-4): 18%
GI50 (MDA-MB-468): 17 µM
TGI (MDA-MB-468): > 100 µM
CC50 (MDA-MB-468): > 100 µM
GI50 (PC-3 [1]): 27.1 µM
TGI (PC-3 [1]): > 100 µM
CC50 (PC-3 [1]): > 100 µM
growth at 0.1 µM (Malme-3M [2]): 88%
growth at 100 µM (TK-10): -7%
growth at 100 µM (COLO 205): 23%
growth at 100 µM (HT-29): 8%
growth at 0.1 µM (T47D [3]): 79%
GI50 (OVCAR-5 [4]): > 100 µM
TGI (OVCAR-5 [4]): > 100 µM
CC50 (OVCAR-5 [4]): > 100 µM
growth at 0.1 µM (BT-549): 89%
growth at 0.1 µM (HOP-62 [5]): 84%
growth at 1 µM (CAKI-1): 87%
growth at 0.01 µM (OVCAR-5 [6]): 99%
growth at 0.01 µM (HOP-62 [7]): 89%
growth at 0.1 µM (UO-31): 83%
growth at 0.1 µM (A549): 99%
growth at 1 µM (Hs-578T): 78%
growth at 1 µM (SN12C): 87%
growth at 0.01 µM (NCI-H226 [8]): 98%
growth at 100 µM (Malme-3M [9]): 14%
growth at 0.01 µM (MDA-MB-435): 93%
growth at 1 µM (OVCAR-3): 100%
growth at 100 µM (M14): 35%
growth at 1 µM (PC-3 [10]): 89%
growth at 0.1 µM (OVCAR-5 [11]): 92%
growth at 100 µM (T47D [12]): 19%
growth at 1 µM (KM12): 88%
growth at 1 µM (SK-MEL-5): 95%
growth at 100 µM (RPMI-8226): 42%
growth at 100 µM (NCI/ADR-RES [13]): 29%
growth at 1 µM (NCI-H226 [14]): 92%
growth at 1 µM (786-0): 106%
growth at 0.1 µM (NCI/ADR-RES [15]): 101%
growth at 1 µM (SR): 82%
growth at 100 µM (SF-295): 12%

COc1cccc(NC(=O)c2sc3nc4c(cc3c2N)CN(Cc2ccccc2)CC4)c1
growth at 0.1 µM (UACC-62): 89%
growth at 100 µM (MOLT-4): 13%
GI50 (MDA-MB-468): 2.6 µM
TGI (MDA-MB-468): 61.4 µM
CC50 (MDA-MB-468): > 100 µM
GI50 (PC-3 [1]): 11.6 µM
TGI (PC-3 [1]): 91.1 µM
CC50 (PC-3 [1]): > 100 µM
growth at 0.1 µM (Malme-3M [2]): 89%
growth at 100 µM (TK-10): -55%
growth at 100 µM (COLO 205): -16%
growth at 100 µM (HT-29): -72%
growth at 0.1 µM (T47D [3]): 94%
GI50 (OVCAR-5 [4]): 36.9 µM
TGI (OVCAR-5 [4]): > 100 µM
CC50 (OVCAR-5 [4]): > 100 µM
growth at 0.1 µM (BT-549): 91%
growth at 0.1 µM (HOP-62 [5]): 86%
growth at 1 µM (CAKI-1): 78%
growth at 0.01 µM (OVCAR-5 [6]): 91%
growth at 0.01 µM (HOP-62 [7]): 80%
growth at 0.1 µM (UO-31): 92%
growth at 0.1 µM (A549): 93%
growth at 1 µM (Hs-578T): 72%
growth at 1 µM (SN12C): 85%
growth at 0.01 µM (NCI-H226 [8]): 93%
growth at 100 µM (Malme-3M [9]): -42%
growth at 0.01 µM (MDA-MB-435): 93%
growth at 1 µM (OVCAR-3): 82%
growth at 100 µM (M14): -4%
growth at 1 µM (PC-3 [10]): 73%
growth at 0.1 µM (OVCAR-5 [11]): 95%
growth at 100 µM (T47D [12]): -19%
growth at 1 µM (KM12): 64%
growth at 1 µM (SK-MEL-5): 58%
growth at 100 µM (RPMI-8226): 27%
growth at 100 µM (NCI/ADR-RES [13]): -26%
growth at 1 µM (NCI-H226 [14]): 81%
growth at 1 µM (786-0): 85%
growth at 0.1 µM (NCI/ADR-RES [15]): 97%
growth at 1 µM (SR): 25%
growth at 100 µM (SF-295): -52%
